Measurements: ChEMBL document CHEMBL1131375, “2-amino-4H-3,1-benzoxazin-4-ones as inhibitors of C1r serine protease” (J Med Chem, 1998)

How the values were obtained:
[1] = biological target: T1, Complement C1r subcomponent (Homo sapiens, UniProt P00736)
T1 sequence (P00736 whole entry): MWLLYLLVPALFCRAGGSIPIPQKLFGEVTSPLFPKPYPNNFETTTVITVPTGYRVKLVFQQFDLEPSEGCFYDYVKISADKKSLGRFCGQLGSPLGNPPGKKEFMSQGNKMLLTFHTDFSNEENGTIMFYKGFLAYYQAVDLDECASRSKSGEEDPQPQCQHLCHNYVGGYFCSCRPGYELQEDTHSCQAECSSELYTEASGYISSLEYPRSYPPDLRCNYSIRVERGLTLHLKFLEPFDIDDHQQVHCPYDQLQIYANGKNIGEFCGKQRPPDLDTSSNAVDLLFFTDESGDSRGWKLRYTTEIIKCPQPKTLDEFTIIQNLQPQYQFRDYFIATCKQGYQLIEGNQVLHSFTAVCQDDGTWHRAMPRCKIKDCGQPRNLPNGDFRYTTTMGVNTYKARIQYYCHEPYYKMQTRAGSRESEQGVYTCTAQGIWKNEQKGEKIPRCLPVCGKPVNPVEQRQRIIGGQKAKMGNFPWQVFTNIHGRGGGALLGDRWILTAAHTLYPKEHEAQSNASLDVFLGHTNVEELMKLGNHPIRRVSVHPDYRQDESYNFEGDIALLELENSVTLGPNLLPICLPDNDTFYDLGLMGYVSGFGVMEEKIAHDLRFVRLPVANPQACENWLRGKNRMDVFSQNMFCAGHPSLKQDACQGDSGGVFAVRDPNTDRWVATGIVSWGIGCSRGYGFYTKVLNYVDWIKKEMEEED

[2] = biological target: T1, Complement C1r subcomponent; assay: 50% inhibition of human C1r serine protease after 60 mins using Cbz-Gly-Arg-S-Bzl as substrate
Outline: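 Compound (DMSO) preincubated 60 min at room temperature in 150 mM Tris pH 7.5, then substrate (1.5 mM stock Cbz-Gly-Arg-S-Bzl in DMSO/H2O 3:7), DTNB (0.75 mM stock) and purified human C1r (20 μg/mL stock, 10 mM Tris pH 7.4) added. Read kinetically at 405 nm after 30 s; no-enzyme background wells; triplicates per concentration; IC50 reported.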

[3] = The compound was examined in a functional assay using erythrocyte hemolysis as a functional end point of complement inhibition.; parameters: species or system Ovis aries; concentration or dose not given beside the values
Outline: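 Compound added to standardized antibody-sensitized sheep erythrocyte suspension (commercial complement kit), incubated 60 min at 25 °C, centrifuged; supernatant absorbance read at 405 nm. Expressed as percent of control at 200 μM.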

[4] = biological target: T2, Serine protease 1 (Bos taurus, UniProt P00760); assay: Concentration of compound required to inhibit 50% trypsin derived from bovine pancreas
T2 sequence (P00760 whole entry): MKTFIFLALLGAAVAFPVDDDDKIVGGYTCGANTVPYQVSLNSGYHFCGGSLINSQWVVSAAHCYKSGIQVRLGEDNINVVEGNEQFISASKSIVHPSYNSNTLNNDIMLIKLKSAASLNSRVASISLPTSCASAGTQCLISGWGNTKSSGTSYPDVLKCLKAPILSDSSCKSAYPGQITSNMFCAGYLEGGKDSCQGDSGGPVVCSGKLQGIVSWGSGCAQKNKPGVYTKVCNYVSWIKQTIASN
Outline: (§1)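 Bovine pancreatic trypsin (1.25 μg) with casein 0.5 mg/mL, 20 mM dithiothreitol, 50 mM Tris-HCl pH 7.4, at various inhibitor concentrations; 60 min, 25 °C caseinolysis, colorimetric development, absorbance 595 nm. IC50 from percent inhibition versus log [inhibitor]; mean of two to four determinations, ranges within 20%.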

[5] = biological target: T2, Serine protease 1; assay: The compound was evaluated to inhibit trypsin and is expressed in IC50 (The concentration required to inhibit 50% of the enzyme).
Outline: as §1

SMILES	IC50 [1] [µM]	IC50 [2] [µM]	other results
O=c1oc(NCCc2ccccc2I)nc2ccccc12	> 62.5		
O=c1oc(Nc2ccccc2OC(F)(F)F)nc2ccccc12		> 62.5	
O=c1oc(-c2ccccc2I)nc2ccccc12			Hemolysis (% of control) [3]: 61%; IC50 [4]: 15.3 µM
O=c1oc(Nc2ccccc2I)nc2cc(C3CCCCC3)ccc12	> 62.5		
Cc1ccccc1Nc1nc2ccccc2c(=O)o1		38	
O=c1oc(Nc2c(Cl)cccc2Cl)nc2cc(C(F)(F)F)ccc12	1.5	4.2	Hemolysis (% of control) [3]: 120%; IC50 [4]: 87.1 µM
O=c1oc(Nc2ccccc2Cl)nc2cc([N+](=O)[O-])ccc12		> 62.5	
O=c1oc(Nc2c(Cl)cccc2Cl)nc2cc(Cl)ccc12		0.9	
CNc1nc2ccccc2c(=O)o1	> 62.5		
Cc1cccc2nc(NC(C)C)oc(=O)c12	> 62.5		
CN(c1nc2ccccc2c(=O)o1)c1ccccc1I		16.6	Hemolysis (% of control) [3]: 72%; IC50 [4]: 4.5 µM
O=c1oc(NCc2ccccc2I)nc2ccccc12	> 62.6		
Nc1nc2ccccc2c(=O)o1	> 62.5		
Cc1cccc(C)c1Nc1nc2ccccc2c(=O)o1	> 62.5		
O=c1oc(Nc2ccccc2Br)nc2ccccc12		15.2	IC50 [4]: > 100 µM
CSc1ccccc1Nc1nc2ccccc2c(=O)o1	> 62.5		
CCN(c1nc2ccccc2c(=O)o1)c1ccccc1I	> 62.5		
N=C(N)c1ccc2cc(OC(=O)c3ccc(N=C(N)N)cc3)ccc2c1 [NAFAMOSTAT]			IC50 [5]: 0.017 µM

The next lines start with results.

IC50 [1] [µM]	IC50 [2] [µM]	SMILES	other results
	8	O=c1oc(Nc2ccccc2Cl)nc2ccccc12	
0.8	7.8	O=c1oc(Nc2ccccc2I)nc2cc([N+](=O)[O-])ccc12	Hemolysis (% of control) [3]: 126%; IC50 [4]: > 100 µM
47	47	COc1cc2nc(Nc3ccccc3I)oc(=O)c2cc1OC	
	0.9	Cc1ccc2c(=O)oc(Nc3ccccc3Cl)nc2c1	
	> 62.5	O=c1oc(Nc2ccccc2I)nc2ccc(Cl)cc12	
	1.5	Cc1ccc2c(=O)oc(Nc3ccccc3I)nc2c1	Hemolysis (% of control) [3]: 114%; IC50 [4]: > 100 µM
0.9	0.9	O=c1oc(Nc2c(Cl)cccc2Cl)nc2ccccc12	
> 62.5		CN(C)c1ccc2c(=O)oc(Nc3ccccc3I)nc2c1	
> 62.5		COc1ccc2c(=O)oc(Nc3ccccc3I)nc2c1	
	4	O=c1oc(Nc2ccccc2I)nc2cc(C(F)(F)F)ccc12	Hemolysis (% of control) [3]: 146%; IC50 [4]: > 100 µM
> 62.5		Cc1ccc2nc(Nc3ccccc3I)oc(=O)c2c1	
> 62.5		CC(C)c1ccc2c(=O)oc(Nc3ccccc3I)nc2c1	
	0.9	O=c1oc(Nc2ccccc2I)nc2cc(Cl)ccc12	
1.7	2.8	O=c1oc(Nc2ccccc2I)nc2cc(F)ccc12	IC50 [4]: > 100 µM
	> 62.5	O=c1oc(Nc2ccccc2I)nc2cc(Cl)c(Cl)cc12	
	> 62.5	O=c1oc(Nc2ccccc2I)nc2cc(F)c(F)cc12	
	> 62.5	COc1ccc2nc(Nc3ccccc3I)oc(=O)c2c1	
0.2	16.6	O=c1oc(Nc2ccccc2I)nc2cc3ccccc3cc12	
	> 62.5	O=c1oc(Nc2ccccc2Cl)nc2cc(Cl)c(Cl)cc12	
> 62.5		O=c1oc(Nc2ccccc2I)nc2cc(Cl)cc(Cl)c12	
0.8	0.8	O=c1oc(Nc2ccccc2Cl)nc2cc(Cl)ccc12	Hemolysis (% of control) [3]: 138%; IC50 [4]: > 100 µM
2	2	O=c1oc(Nc2cc(Cl)ccc2Cl)nc2ccccc12	Hemolysis (% of control) [3]: 131%; IC50 [4]: > 100 µM
> 62.5		Cc1cccc2nc(Nc3ccccc3I)oc(=O)c12	
	14.7	O=c1oc(Nc2ccccc2I)nc2ccccc12	
	> 62.5	O=c1oc(Nc2ccccc2I)nc2cccc(Cl)c12	
